Experimental data: ChEMBL document CHEMBL4130355, “Development of a series of novel 4-anlinoquinazoline derivatives possessing quinazoline skeleton: Design, synthesis, EGFR kinase inhibitory efficacy, and evaluation of anticancer activities in vitro” (Eur J Med Chem, 2017)
pIC50: −log10 of the molar value. Active and inactive are the calls of the source. The calls are words filed in the database; no cut-off is given here.

What was measured:
[1] = test system: HepG2; experiment: Cell cycle arrest in human HepG2 assessed as accumulation at S phase after 48 hrs by propidium iodide-staining based flow cytometry; type: functional
How it was run: (§1)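 HepG2 cells at 5.0 × 10^5/well were grown 24 h, then treated at 0, 2.5, 5.0 or 10.0 µM for 48 h alongside medium-only wells. Cells fixed in 70% ice-cold ethanol for ≥24 h, treated with RNase A at 37 °C for 30 min, then stained with propidium iodide for 30 min at 4 °C in the dark. DNA content read by flow cytometry. Average of at least three experiments.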

[2] = test system: HepG2; experiment: Induction of mitochondrial membrane potential loss in human HepG2 cells assessed as mitochondrial membrane potential levels at 20 uM after 48 hrs by rhodamine-123 dye based FACS analysis (reference value: 90.4%); type: functional
[3] = test system: HepG2; experiment: Antiproliferative activity against human HepG2 cells after 72 hrs by MTT assay; type: functional, cell-based; conditions: HepG2, 72 h
[4] = test system: HepG2; experiment: Cytotoxicity against human HepG2 cells at 40 uM after 48 hrs by LDH release assay (reference value: 100%); type: functional
How it was run: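 HepG2 seeded at 1.0 × 10^5 cells/well, grown 24 h at 37 °C in 5% CO2, then dosed for 48 h. LDH in supernatant read on plate reader per kit. Maximal release (100% cytotoxicity) came from lysis with 2% (V/V) lysate for 1 h at 37 °C; medium-only cells served as natural release. Triplicate, three independent runs.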

[5] = test system: A549; experiment: Antiproliferative activity against human A549 cells after 24 hrs by MTT assay; type: functional, cell-based; conditions: A549, 24 h
How it was run: (§2)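 MTT read-out. Cells seeded at 2 × 10^3/well, attached 24 h at 37 °C in 5% CO2, then exposed to 0.1–100 µM for 24, 48 or 72 h. MTT for 4 h, formazan dissolved in 10% SDS/NH4Cl for 10 h, absorbance at 570 nm corrected at 650 nm. % inhibition computed against untreated and blank wells. IC50 is the mean of at least three independent experiments.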

[6] = test system: HepG2; experiment: Cell cycle arrest in human HepG2 assessed as accumulation at S phase at 10 uM after 48 hrs by propidium iodide-staining based flow cytometry (reference value: 21.46%); type: functional; how it was run: as §1
[7] = test system: HepG2; experiment: Antiproliferative activity against human HepG2 cells at 10 uM after 72 hrs by MTT assay realtive to control; type: functional
How it was run: (§3)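 MTT assay in triplicate wells. Cells (2 × 10^3/well) were attached 24 h, then treated at 0.1, 1, 10, 50 or 100 µM for 24, 48 or 72 h. MTT added for 4 h, SDS solubilisation, absorbance at 570/650 nm. Inhibition = 1 − (OD treated − blank)/(OD control − blank). Reported as mean ± SD of three independent experiments.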

[8] = biological target: T1, Epidermal growth factor receptor (Homo sapiens, UniProt P00533); conditions: HEK293, at 0.01 µM
T1 sequence (P00533 whole entry): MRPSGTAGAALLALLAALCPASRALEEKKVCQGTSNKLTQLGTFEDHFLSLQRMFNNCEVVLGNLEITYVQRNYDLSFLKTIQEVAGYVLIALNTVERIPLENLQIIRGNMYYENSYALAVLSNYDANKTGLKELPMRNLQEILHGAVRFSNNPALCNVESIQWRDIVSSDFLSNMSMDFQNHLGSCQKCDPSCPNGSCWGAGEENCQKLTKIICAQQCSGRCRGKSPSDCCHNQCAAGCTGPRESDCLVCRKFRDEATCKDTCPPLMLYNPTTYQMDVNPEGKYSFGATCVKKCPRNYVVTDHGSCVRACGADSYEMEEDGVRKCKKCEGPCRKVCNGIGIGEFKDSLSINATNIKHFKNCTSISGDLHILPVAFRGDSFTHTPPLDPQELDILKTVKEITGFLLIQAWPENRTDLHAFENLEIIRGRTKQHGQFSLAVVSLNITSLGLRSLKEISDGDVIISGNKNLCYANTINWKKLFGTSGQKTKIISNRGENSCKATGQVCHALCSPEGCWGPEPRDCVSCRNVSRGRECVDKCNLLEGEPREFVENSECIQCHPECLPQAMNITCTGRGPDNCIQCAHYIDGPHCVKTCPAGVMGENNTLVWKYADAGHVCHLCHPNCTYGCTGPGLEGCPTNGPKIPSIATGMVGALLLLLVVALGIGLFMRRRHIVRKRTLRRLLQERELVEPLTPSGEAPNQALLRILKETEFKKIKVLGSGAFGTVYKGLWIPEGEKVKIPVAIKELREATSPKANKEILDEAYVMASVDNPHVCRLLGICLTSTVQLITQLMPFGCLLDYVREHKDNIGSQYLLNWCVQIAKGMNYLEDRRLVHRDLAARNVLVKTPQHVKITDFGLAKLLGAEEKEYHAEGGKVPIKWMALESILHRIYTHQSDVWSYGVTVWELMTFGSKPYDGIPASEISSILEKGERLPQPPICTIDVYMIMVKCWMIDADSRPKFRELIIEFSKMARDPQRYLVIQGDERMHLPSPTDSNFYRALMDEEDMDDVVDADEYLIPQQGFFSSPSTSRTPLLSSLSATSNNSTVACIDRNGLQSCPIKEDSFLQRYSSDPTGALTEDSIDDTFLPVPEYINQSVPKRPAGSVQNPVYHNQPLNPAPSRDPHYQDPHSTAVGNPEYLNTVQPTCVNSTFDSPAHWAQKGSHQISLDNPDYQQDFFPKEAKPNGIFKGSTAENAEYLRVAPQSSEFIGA

[9] = biological target: T1, Epidermal growth factor receptor; type: cell-based, HEK293
[10] = test system: HepG2; experiment: Induction of apoptosis in human HepG2 cells assessed as convoluted nuclei formation at 2.5 to 20 uM after 48 hrs by Hoechst 33342/propidium iodide double staining based laser scanning confocal microscopy; type: functional, cell-based
How it was run: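 HepG2 plated at 5.0 × 10^4 cells/well in DMEM with 10% FBS, 24 h at 37 °C, then treated 48 h (2.5–20 µM). After two ice-cold PBS washes, cells were stained with Hoechst 33342/PI mixed 1:1 for 30 min at 37 °C in the dark, washed three times, and imaged by laser scanning confocal microscopy at 200×.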

[11] = test system: HepG2; experiment: Antiproliferative activity against human HepG2 cells at 100 uM after 72 hrs by MTT assay realtive to control; type: functional; how it was run: as §3
[12] = test system: HepG2; experiment: Induction of mitochondrial membrane potential loss in human HepG2 cells assessed as mitochondrial membrane potential levels at 10 uM after 48 hrs by rhodamine-123 dye based FACS analysis (reference value: 90.4%); type: functional
[13] = test system: HepG2; experiment: Induction of apoptosis in human HepG2 cells assessed as elevation in ROS levels after 48 hrs by DCFH-DA fluorescence-based spectrometry; type: functional, cell-based
How it was run: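 HepG2 seeded at 5.0 × 10^5 cells/mL, 24 h at 37 °C in 5% CO2, then treated 48 h. Harvested cells were washed twice in ice-cold PBS and loaded with 10 µM DCFH-DA for 30 min at 37 °C. They were then trypsinized, washed and resuspended in ice-cold HBSS, and DCF fluorescence was read on a fluorescence spectrometer.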

[14] = test system: HepG2; experiment: Induction of apoptosis in human HepG2 cells assessed as early apoptotic cells at 5 uM after 48 hrs by Annexin V-FITC/propidium iodide double staining-based flow cytometry (reference value: 8.7%); type: functional
[15] = test system: SH-SY5Y; experiment: Antiproliferative activity against human SH-SY5Y cells after 72 hrs by MTT assay; type: functional, cell-based
[16] = test system: A549; experiment: Antiproliferative activity against human A549 cells at 50 uM after 48 hrs by MTT assay relative to control; type: functional; how it was run: as §3
[17] = test system: HepG2; experiment: Antiproliferative activity against human HepG2 cells at 10 uM after 24 hrs by MTT assay realtive to control; type: functional; how it was run: as §3
[18] = test system: HepG2; experiment: Cell cycle arrest in human HepG2 assessed as accumulation at G0/G1 phase at 2.5 uM after 48 hrs by propidium iodide-staining based flow cytometry (reference value: 69.40%); type: functional; how it was run: as §1
[19] = test system: HepG2; experiment: Induction of mitochondrial membrane potential loss in human HepG2 cells assessed as mitochondrial membrane potential levels at 5 uM after 48 hrs by rhodamine-123 dye based FACS analysis (reference value: 90.4%); type: functional
[20] = biological target: T1, Epidermal growth factor receptor; conditions: HEK293, at 10 pM
[21] = test system: HepG2; experiment: Induction of apoptosis in human HepG2 cells assessed as intracellular free Ca2+ levels at 20 uM after 48 hrs by FL1 channel/FACS analysis (reference value: 14.2%); type: functional
How it was run: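 HepG2 seeded at 5.0 × 10^5 cells/mL, 24 h at 37 °C in 5% CO2, then treated 48 h (2.5–20 µM). Harvested cells were washed in ice-cold PBS and loaded with 4 µM Fluo-3/AM for 30 min. After trypsinizing, they were washed twice and resuspended in HEPES, and fluorescence was measured in the FL-1 channel by flow cytometry. Values are averages of at least three independent experiments.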

[22] = test system: HepG2; experiment: Induction of apoptosis in human HepG2 cells assessed as late apoptotic cells at 10 uM after 48 hrs by Annexin V-FITC/propidium iodide double staining-based flow cytometry (reference value: 4.3%); type: functional
[23] = test system: HepG2; experiment: Cell cycle arrest in human HepG2 assessed as accumulation at G0/G1 phase at 5 uM after 48 hrs by propidium iodide-staining based flow cytometry (reference value: 69.40%); type: functional; how it was run: as §1
[24] = test system: A549; experiment: Antiproliferative activity against human A549 cells at 0.1 uM after 72 hrs by MTT assay relative to control; type: functional; how it was run: as §3
[25] = test system: HepG2; experiment: Antiproliferative activity against human HepG2 cells after 48 hrs by MTT assay; type: functional, cell-based; conditions: HepG2, 48 h; how it was run: as §2
[26] = biological target: T1, Epidermal growth factor receptor; conditions: HEK293, at 0.1 µM

COc1cc2c(Nc3ccc(C#N)cc3)ncnc2cc1OCCCN1CCC(c2ccccc2)CC1
Activity [1]: Dose-dependent effect
Activity [2]: 55.9%
pIC50 [3]: 5.28 to 5.34
Activity [4]: 41.17%
pIC50 [5]: 4.82
Activity [6]: 29.72%
Activity [7]: 63.6%
inhibition [8]: 61.8%
pIC50 [9]: 8.44
Activity [10]: Active
Activity [11]: 101%
Activity [12]: 84%
Activity [13]: Dose-dependent effect
Activity [14]: 80.7%
pIC50 [15]: 5.11
Activity [16]: 75.5%
Activity [17]: 63.5%
Activity [18]: 67.07%
Activity [19]: 87%
inhibition [20]: 17.9%
Activity [21]: 52.7%
Activity [22]: 0.1%
Activity [23]: 65.53%
Activity [24]: 5%
pIC50 [25]: 5.02
inhibition [26]: 73.1%
